Data taken from ChEMBL document CHEMBL2034856, “Synthesis and evaluation of 11β-(4-substituted phenyl) estradiol analogs: transition from estrogen receptor agonists to antagonists” (Bioorg Med Chem, 2012).

How the values were obtained:
[1] = target: T1, Estrogen receptor (Homo sapiens) (UniProt P03372); experiment: Agonist activity at Estrogen receptor expressed in human Ishikawa cells assessed as induction of alkaline phosphatase after 3 days by spectrophotometry relative to estradiol; assay type: functional, cell-based
T1 sequence (whole entry): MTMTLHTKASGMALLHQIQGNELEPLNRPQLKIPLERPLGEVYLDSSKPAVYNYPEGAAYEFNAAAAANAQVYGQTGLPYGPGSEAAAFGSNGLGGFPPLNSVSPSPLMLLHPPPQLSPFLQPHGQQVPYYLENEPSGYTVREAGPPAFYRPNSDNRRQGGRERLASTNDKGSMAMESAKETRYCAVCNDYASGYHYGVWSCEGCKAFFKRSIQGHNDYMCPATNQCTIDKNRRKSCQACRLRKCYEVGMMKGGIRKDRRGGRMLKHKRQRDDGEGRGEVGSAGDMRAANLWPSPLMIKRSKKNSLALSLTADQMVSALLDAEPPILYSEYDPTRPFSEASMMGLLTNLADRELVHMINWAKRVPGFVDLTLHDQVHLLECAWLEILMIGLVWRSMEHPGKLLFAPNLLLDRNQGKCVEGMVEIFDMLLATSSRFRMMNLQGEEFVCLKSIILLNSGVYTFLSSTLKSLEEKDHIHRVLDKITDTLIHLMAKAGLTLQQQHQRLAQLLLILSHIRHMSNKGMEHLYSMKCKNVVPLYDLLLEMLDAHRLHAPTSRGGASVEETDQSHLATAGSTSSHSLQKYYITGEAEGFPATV
Procedure, shortened: (§1)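 Ishikawa endometrial adenocarcinoma cells were grown in phenol red-free medium with charcoal-stripped bovine serum, with steroids across at least 6 orders of magnitude, for 3 days. Cells were then washed and freeze-thawed, and alkaline phosphatase was read kinetically as p-nitrophenol at 405 nm from 5 mM p-nitrophenyl phosphate at pH 9.8. RSA is the ratio of 1/EC50 versus E2 ×100, from curve fitting. At least 3 experiments were run in duplicate.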

[2] = target: Estrogen receptor beta (Homo sapiens) (UniProt Q92731); experiment: Displacement of [3H]estradiol from human ERbeta LBD expressed in Escherichia coli
Chain of Estrogen receptor beta (Homo sapiens) (Q92731 whole entry, the tested form may be a part): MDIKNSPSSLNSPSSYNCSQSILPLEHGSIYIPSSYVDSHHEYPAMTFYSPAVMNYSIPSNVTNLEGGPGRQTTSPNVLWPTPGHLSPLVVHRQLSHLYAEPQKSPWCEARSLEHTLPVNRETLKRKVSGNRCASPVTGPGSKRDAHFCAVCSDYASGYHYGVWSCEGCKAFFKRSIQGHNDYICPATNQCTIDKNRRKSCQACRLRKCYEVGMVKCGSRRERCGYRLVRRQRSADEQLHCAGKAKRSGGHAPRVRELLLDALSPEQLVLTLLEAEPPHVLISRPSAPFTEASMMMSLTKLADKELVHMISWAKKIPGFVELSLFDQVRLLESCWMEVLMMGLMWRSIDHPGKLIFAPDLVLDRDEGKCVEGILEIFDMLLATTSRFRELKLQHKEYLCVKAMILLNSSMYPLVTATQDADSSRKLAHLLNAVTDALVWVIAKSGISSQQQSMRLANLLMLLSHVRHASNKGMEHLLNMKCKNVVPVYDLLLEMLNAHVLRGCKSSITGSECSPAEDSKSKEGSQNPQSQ

[3] = target: T1, Estrogen receptor (Homo sapiens); experiment: Mixed agonist and antagonist activity at Estrogen receptor expressed in human Ishikawa cells assessed as induction of alkaline phosphatase after 3 days by spectrophotometry relative to estradiol; assay type: functional, cell-based; design: scale not given: the % may be the effect or the level left; procedure, shortened: as §1
[4] = target: T2, Estrogen receptor (Bos taurus) (UniProt P49884); experiment: Displacement of [3H]estradiol from calf cytosolic ER relative to estradiol
T2 sequence (whole entry): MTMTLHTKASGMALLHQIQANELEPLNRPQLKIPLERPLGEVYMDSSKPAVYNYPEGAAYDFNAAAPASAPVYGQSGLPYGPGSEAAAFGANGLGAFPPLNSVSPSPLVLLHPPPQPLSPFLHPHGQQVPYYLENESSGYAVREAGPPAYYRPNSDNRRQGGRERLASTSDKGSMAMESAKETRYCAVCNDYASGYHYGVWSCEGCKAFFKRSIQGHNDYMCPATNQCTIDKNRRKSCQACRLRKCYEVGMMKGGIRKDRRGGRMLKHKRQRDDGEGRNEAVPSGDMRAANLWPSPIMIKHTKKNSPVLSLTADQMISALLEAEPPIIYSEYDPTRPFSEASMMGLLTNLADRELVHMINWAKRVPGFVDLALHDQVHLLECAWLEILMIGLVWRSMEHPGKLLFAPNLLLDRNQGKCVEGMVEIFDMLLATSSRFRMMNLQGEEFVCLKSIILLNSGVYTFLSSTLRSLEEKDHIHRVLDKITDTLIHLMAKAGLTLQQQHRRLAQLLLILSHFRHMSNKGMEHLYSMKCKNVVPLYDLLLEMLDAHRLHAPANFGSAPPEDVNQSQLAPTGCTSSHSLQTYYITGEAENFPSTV

Estrogen receptor = target: T3, Estrogen receptor (Homo sapiens, UniProt P03372); experiment: Antagonist activity at Estrogen receptor expressed in human Ishikawa cells assessed as inhibition of estradiol-induced increase in alkaline phosphatase after 3 days by spectrophotometry; assay type: functional, cell-based
T3 sequence (P03372 whole entry): T1 sequence (whole entry)
Procedure, shortened: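 Ishikawa cells were grown in phenol red-free, charcoal-stripped bovine serum medium. Compounds at 10−6 to 10−12 M were tested against 10−9 M E2 for 3 days. Ki came from curve fitting. At least 3 experiments were run in duplicate.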

SMILES | RSA [1] | RBA [2] | other results
C=C[C@H]1C[C@]2(C)[C@@H](O)CC[C@H]2[C@@H]2CCc3cc(O)ccc3[C@H]21 | 70% | – | –
CN(C)CCOc1ccc([C@H]2C[C@]3(C)[C@@H](O)CC[C@H]3[C@@H]3CCc4cc(O)ccc4[C@H]32)cc1 | – | 17% | –
COc1ccc([C@H]2C[C@]3(C)[C@@H](O)CC[C@H]3[C@@H]3CCc4cc(O)ccc4[C@H]32)cc1 | – | – | Activity [3]: 35%
N#CC(=C(c1ccc(O)cc1)c1ccc(O)cc1)c1ccc(O)cc1 | – | – | RBA [4]: 166%
COc1ccc(/C(=C(/C#N)c2ccc(O)cc2)c2ccc(O)cc2)cc1 | – | – | RBA [4]: 17%
CO[C@H]1C[C@]2(C)[C@@H](O)CC[C@H]2[C@@H]2CCc3cc(O)ccc3[C@H]21 | 76% | – | –
C[C@]12C[C@H](c3ccc(OCCOCCOCCn4cc(CNC5=CC(=O)c6ccccc6C5=O)nn4)cc3)[C@@H]3c4ccc(O)cc4CC[C@H]3[C@@H]1CC[C@@H]2O | – | – | Ki (Estrogen receptor): 1.1 nM

Now from value to compound, other results behind:

RSA [1] | RBA [2] | SMILES | other results
17% | 41% | C[C@]12C[C@H](c3ccc(O)cc3)[C@@H]3c4ccc(O)cc4CC[C@H]3[C@@H]1CC[C@@H]2O | –
– | 27% | C[C@]12C[C@H](c3ccc(OCCCCCS(=O)(=O)C(F)(F)C(F)(F)F)cc3)[C@@H]3c4ccc(O)cc4CC[C@H]3[C@@H]1CC[C@@H]2O | Ki (Estrogen receptor): 5.3 nM
